From ChEMBL document CHEMBL4330127, “Discovery of Novel Pyruvate Dehydrogenase Kinase 4 Inhibitors for Potential Oral Treatment of Metabolic Diseases” (J Med Chem, 2019)
pIC50: −log10 of the molar value. The source made the active and inactive calls. No cut-off for these calls is given here.

Tests used:
[1] = target: T1, [Pyruvate dehydrogenase (acetyl-transferring)] kinase isozyme 4, mitochondrial (Homo sapiens, UniProt Q16654); test: Inhibition of PDK4 in HEK293T cells assessed as reduction in PDHE1alpha phosphorylation at Ser-232 residue by measuring phosphorylated PDHE1alpha level at 10 uM after 24 hrs by Western blot analysis; format: cell-based
T1 sequence (Q16654 whole entry, looked up): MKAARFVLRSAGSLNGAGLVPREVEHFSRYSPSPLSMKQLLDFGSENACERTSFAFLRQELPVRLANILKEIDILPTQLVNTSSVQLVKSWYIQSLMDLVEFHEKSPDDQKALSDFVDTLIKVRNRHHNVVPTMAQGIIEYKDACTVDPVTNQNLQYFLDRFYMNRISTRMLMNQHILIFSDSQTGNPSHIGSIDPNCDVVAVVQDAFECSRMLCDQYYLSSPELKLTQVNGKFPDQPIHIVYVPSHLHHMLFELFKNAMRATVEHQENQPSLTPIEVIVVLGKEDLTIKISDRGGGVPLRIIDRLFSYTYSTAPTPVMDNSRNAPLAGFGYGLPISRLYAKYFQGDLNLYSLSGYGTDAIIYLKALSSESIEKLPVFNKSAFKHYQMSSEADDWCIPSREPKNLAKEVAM
Procedure, shortened: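 HEK293T cells grown in high-glucose DMEM with 10% FBS at 37 °C, 5% CO2. Medium renewed after 24 h, then cells exposed to compound for 24 h and lysed. 20 μg protein per lane Western blotted with antibodies to phospho-PDHE1α Ser232, Ser293 and Ser300 and to total PDHE1α. Band intensity quantified relative to control; triplicate.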

[2] = target: UDP-glucuronosyltransferase 2B7 (Homo sapiens, UniProt P16662); test: Inhibition of UGT2B7 in human liver microsomes assessed as reduction in naloxone 3-glucuronidation by tandem mass spectrometry analysis; format: ADME
Chain of UDP-glucuronosyltransferase 2B7 (P16662 whole entry): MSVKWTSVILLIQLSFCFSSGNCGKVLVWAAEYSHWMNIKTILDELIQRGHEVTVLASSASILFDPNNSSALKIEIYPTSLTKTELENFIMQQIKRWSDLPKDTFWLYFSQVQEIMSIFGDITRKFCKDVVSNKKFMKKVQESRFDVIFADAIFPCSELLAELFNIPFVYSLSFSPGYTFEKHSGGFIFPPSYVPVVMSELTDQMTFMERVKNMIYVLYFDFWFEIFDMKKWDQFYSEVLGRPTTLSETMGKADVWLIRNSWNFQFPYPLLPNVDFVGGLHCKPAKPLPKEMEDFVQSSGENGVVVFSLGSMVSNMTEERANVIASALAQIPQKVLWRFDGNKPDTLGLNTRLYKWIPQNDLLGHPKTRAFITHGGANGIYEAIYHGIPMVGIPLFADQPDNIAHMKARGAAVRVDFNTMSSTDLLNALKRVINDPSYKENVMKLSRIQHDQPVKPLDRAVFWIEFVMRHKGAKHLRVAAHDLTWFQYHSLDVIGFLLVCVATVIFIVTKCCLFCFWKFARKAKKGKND
Procedure, shortened: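 Pooled human liver microsomes; test compound at final 0–50 μM in a cocktail incubation with probe substrates: midazolam 1′-hydroxylation (CYP3A), SN-38 glucuronidation (UGT1A1), trifluoperazine N-glucuronidation (UGT1A4), mycophenolic acid glucuronidation (UGT1A9), naloxone 3-glucuronidation (UGT2B7). Metabolites measured by tandem MS; IC50 determined; duplicate.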

Vero = test: Cytotoxicity against African green monkey Vero cells; format: cell-based; settings: Chlorocebus sabaeus
L929 = test: Cytotoxicity against mouse L929 cells; format: cell-based
CHO-K1 = test: Cytotoxicity against CHOK1 cells; format: cell-based; settings: Cricetulus griseus
[3] = AUC (0 to infinity) in rat at 5 mg/kg, iv; format: ADME, organism-based; parameters: dose 5 mg/kg, route intravenous, time infinity; settings: in vivo
Procedure, shortened: (§1)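 Male rats given a single dose, 5 mg/kg intravenously or 10 mg/kg orally. Plasma PK parameters were reported as mean ± SD: AUCt, AUC∞, Cmax, Tmax, T1/2, CL, Vss and oral bioavailability F.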

[4] = Clearance in rat at 5 mg/kg, iv; format: ADME, organism-based; settings: in vivo; procedure, shortened: as §1
[5] = Volume of distribution at steady state in rat at 5 mg/kg, iv; format: ADME, organism-based; settings: in vivo, read-out: Vdss
[6] = Tmax in rat at 10 mg/kg, po; format: ADME, organism-based; settings: in vivo
[7] = AUCt in rat at 10 mg/kg, po; format: ADME, organism-based; settings: in vivo; procedure, shortened: as §1
Mus musculus = test: Antiallergic activity in mouse model of IgE/antigen-stimulated passive cutaneous anaphylaxis assessed as Evans blue exudation at 50 mg/kg, ip administered as single dose for 1 hr treated at 24 hrs post anti-DNP IgE treatment followed by DNP-HSA/Evans blue addition and measured after 1 hr (reference value: 149 +/- 16.9 ug/ml); format: functional
HCT-116 [8] = test: Induction of apoptosis in human HCT116 cells assessed as increase in cleaved-PARP expression at 10 to 50 uM after 24 hrs by Western blot analysis; format: functional, cell-based
Procedure, shortened: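 HCT116 and RKO cells given a range of compound doses for 24 h; lysates probed by Western blot for apoptosis-related proteins (p53, BAX, BCLxL).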

RKO [9] = test: Inhibition of colony formation in human RKO cells at 10 to 50 […] after 7 days by crystal violet staining based assay; format: functional, cell-based
Procedure, shortened: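 HCT116 and RKO cells seeded in 6-well plates and treated with compound for 7 days. Cells then fixed and stained with crystal violet to score colony formation.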

HCT-116 [10] = test: Induction of apoptosis in human HCT116 cells assessed as early apoptotic cells at 10 uM after 24 hrs by Annexin V/propidium iodide staining based flow cytometry (reference value: 4.36%); format: functional
HCT-116 [11] = test: Induction of apoptosis in human HCT116 cells assessed as necrotic cells at 10 uM after 24 hrs by Annexin V/propidium iodide staining based flow cytometry (reference value: 2.92%); format: functional
HCT-116 [12] = test: Induction of apoptosis in human HCT116 cells assessed as live cells at 50 uM after 24 hrs by Annexin V/propidium iodide staining based flow cytometry (reference value: 84.4%); format: functional
HCT-116 [13] = test: Induction of apoptosis in human HCT116 cells assessed as necrotic cells at 50 uM after 24 hrs by Annexin V/propidium iodide staining based flow cytometry (reference value: 2.92%); format: functional
HCT-116 [14] = test: Cell cycle arrest in human HCT116 cells assessed as accumulation at G2/M phase at 25 uM after 24 hrs propidium iodide staining based flow cytometry (reference value: 22.2%); format: functional
Procedure, shortened: (§2)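 HCT116 and RKO cells were treated with compound alone or with oxaliplatin for 24 h before harvest. Cells were stained with propidium iodide, and DNA content was analysed by flow cytometry. Cell-cycle phase populations, including sub-G1, are given as percentages.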

HCT-116 [15] = test: Cell cycle arrest in human HCT116 cells assessed as accumulation at G1/G0 phase at 25 uM after 24 hrs in presence of oxaliplatin propidium iodide staining based flow cytometry (reference value: 41.3%); format: functional; procedure, shortened: as §2
RKO [16] = test: Induction of apoptosis in human RKO cells assessed as live cells at 10 uM after 24 hrs by Annexin V/propidium iodide staining based flow cytometry (reference value: 82.4%); format: functional
RKO [17] = test: Induction of apoptosis in human RKO cells assessed as early apoptotic cells at 25 uM after 24 hrs by Annexin V/propidium iodide staining based flow cytometry (reference value: 9.62%); format: functional
RKO [18] = test: Induction of apoptosis in human RKO cells assessed as late apoptotic cells at 25 uM after 24 hrs by Annexin V/propidium iodide staining based flow cytometry (reference value: 7.42%); format: functional
RKO [19] = test: Induction of apoptosis in human RKO cells assessed as necrotic cells at 25 uM after 24 hrs by Annexin V/propidium iodide staining based flow cytometry (reference value: 0.56%); format: functional
RKO [20] = test: Induction of apoptosis in human RKO cells assessed as live cells at 25 uM after 24 hrs in presence of oxaliplatin by Annexin V/propidium iodide staining based flow cytometry (reference value: 86.4%); format: functional
RKO [21] = test: Induction of apoptosis in human RKO cells assessed as early apoptotic cells at 25 uM after 24 hrs in presence of oxaliplatin by Annexin V/propidium iodide staining based flow cytometry (reference value: 6.33%); format: functional
RKO [22] = test: Cell cycle arrest in human RKO cells assessed as accumulation at G1/G0 phase at 25 uM after 24 hrs propidium iodide staining based flow cytometry (reference value: 39.9%); format: functional; procedure, shortened: as §2
RKO [23] = test: Cell cycle arrest in human RKO cells assessed as accumulation at G1/G0 phase at 50 uM after 24 hrs propidium iodide staining based flow cytometry (reference value: 39.9%); format: functional; procedure, shortened: as §2
RKO [24] = test: Cell cycle arrest in human RKO cells assessed as accumulation at G2/M phase at 50 uM after 24 hrs propidium iodide staining based flow cytometry (reference value: 23.3%); format: functional; procedure, shortened: as §2
RKO [25] = test: Cell cycle arrest in human RKO cells assessed as accumulation at sub-G1 phase at 25 uM after 24 hrs in presence of oxaliplatin propidium iodide staining based flow cytometry (reference value: 12%); format: functional; procedure, shortened: as §2
RKO [26] = test: Cell cycle arrest in human RKO cells assessed as accumulation at S phase at 25 uM after 24 hrs in presence of oxaliplatin propidium iodide staining based flow cytometry (reference value: 4.5%); format: functional
[27] = target: T1, [Pyruvate dehydrogenase (acetyl-transferring)] kinase isozyme 4, mitochondrial; test: Inhibition of PDK4 (unknown origin) at 10 uM relative to control

Cl.O=C1c2ccccc2C(=O)c2c1cccc2-c1cnn(C2CCNCC2)c1
fold change (FC) [1]: 0.04
pIC50 [2]: < 4.30
pIC50 (Vero): 4.44
pIC50 (L929): 4.45
pIC50 (CHO-K1): 4.44
AUC(0-inf) [3]: 7610 ng·h/mL
clearance [4]: 11.4 mL/min/kg
Vd [5]: 5.52 L/kg
Tmax [6]: 6 h
AUC(0-t) [7]: 8920 ng·h/mL
Activity (Mus musculus): 49.9 µg/mL
Activity (HCT-116 [8]): Active
inhibition (RKO [9]): Active
Activity (HCT-116 [10]): 2.9%
Activity (HCT-116 [11]): 12.1%
Activity (HCT-116 [12]): 21.2%
Activity (HCT-116 [13]): 20.2%
Activity (HCT-116 [14]): 37.1%
Activity (HCT-116 [15]): 17.8%
Activity (RKO [16]): 82.8%
Activity (RKO [17]): 19.3%
Activity (RKO [18]): 39.4%
Activity (RKO [19]): 4.61%
Activity (RKO [20]): 36.8%
Activity (RKO [21]): 24.4%
Activity (RKO [22]): 13.7%
Activity (RKO [23]): 3.4%
Activity (RKO [24]): 2.8%
Activity (RKO [25]): 67.4%
Activity (RKO [26]): 5.2%
inhibition [27]: 50.1%
